Data as given in ChEMBL document CHEMBL1145132, “N-hydroxy-3-phenyl-2-propenamides as novel inhibitors of human histone deacetylase with in vivo antitumor activity: discovery of (2E)-N-hydroxy-3-[4-[[(2-hydroxyethyl)[2-(1H-indol-3-yl)ethyl]amino]methyl]phenyl]-2-propenamide (NVP-LAQ824)” (J Med Chem, 2003).
Where “and” joins values, the source holds several entries; their conditions need not be identical. Equal entries are not always repeated.

Tests used:
[1] = target: Histone deacetylase; assay: Inhibitory activity against histone deacetylase (HDAC) enzyme obtained from H1299 human lung carcinoma cell lysates
[2] = system: Mus musculus; assay: Ratio of number of deaths of mice to the number of mice tested was determined at a dose of 100 mg/kg; dead/total = 0 / 8; type: functional
Summary of the method: (§1)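 Female outbred athymic nu/nu mice, eight per group, carrying subcutaneous right-axillary HCT116 (≈10⁶ cells) or A549 (≈10⁷ cells) xenografts, started treatment at ≈100 mm³ tumour volume. Drug given as lactate salt in 10% DMSO/D5W, iv qd 5×/week for 15 doses. Body weights and tumours recorded weekly; deaths counted per group as dead/total.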

[3] = system: Mus musculus; assay: Compound was tested in vivo for efficacy in athymic mice bearing HCT116 subcutaneous tumor xenografts at a dose of 10 mg/kg and change in the body weight of the mouse was evaluated; type: functional; conditions: route intravenous
Summary of the method: (§2)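 Female outbred athymic nu/nu mice, ≈10⁶ HCT116 cells injected sc in right axillary region under anesthesia; treatment began when tumors ≈100 mm³ (day 13 post-implant), groups of eight balanced on tumor volume. Compound given iv as lactate salt in 10% DMSO/D5W, qd 5×/week for 15 doses. Individual body weights recorded once weekly; % change from start reported.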

[4] = system: Mus musculus; assay: Ratio of the change in tumor volume of treated animals to the change in tumor volume of control animals at a dose of 100 mg/kg; type: functional
Summary of the method: (§3)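 HCT116 sc xenografts (≈10⁶ cells) in female athymic nude mice, eight per group, treated from ≈100 mm³ tumors with iv lactate salt in 10% DMSO/D5W qd 5×/week for 10 or 15 doses. Tumors measured weekly; % T/C = change in treated tumor volume over change in vehicle-control tumor volume; one-tailed Student's t-test.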

[5] = system: Mus musculus; assay: Compound was tested in vivo for efficacy in athymic mice bearing HCT116 subcutaneous tumor xenografts at a dose of 25 mg/kg and change in the body weight of the mouse was evaluated; type: functional
[6] = system: NCI-H1299; assay: Inhibitory activity against H1299 human lung carcinoma cell growth; type: functional, cell-based
[7] = system: Mus musculus; assay: Ratio of the change in tumor volume of treated animals to the change in tumor volume of control animals at a dose of 10 mg/kg; type: functional; summary of the method: as §3
[8] = system: HCT-116; assay: Inhibitory activity against HCT116 human colon cell growth; type: functional, cell-based
[9] = system: Mus musculus; assay: Compound was tested in vivo for efficacy in athymic mice bearing HCT116 subcutaneous tumor xenografts at a dose of 50 mg/kg and change in the body weight of the mouse was evaluated; type: functional; conditions: route intravenous; summary of the method: as §2
[10] = system: Mus musculus; assay: Compound was tested in vivo for efficacy in athymic mice bearing HCT116 subcutaneous tumor xenografts at a dose of 100 mg/kg and change in the body weight of the mouse was evaluated; type: functional; conditions: route intravenous; summary of the method: as §2
[11] = system: Mus musculus; assay: Ratio of number of deaths of mice to the number of mice tested was determined at a dose of 10 mg/kg; dead/total = 0 / 8; type: functional; summary of the method: as §1
[12] = system: Mus musculus; assay: Ratio of the change in tumor volume of treated animals to the change in tumor volume of control animals at a dose of 25 mg/kg; type: functional; summary of the method: as §3
[13] = system: Mus musculus; assay: Compound was tested in vivo for maximum tolerated dose (MTD) that resulted in no deaths when administered intravenously for five days; type: functional
Summary of the method: (§4)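 Athymic mice, four per group, dosed iv once daily for five consecutive days, up to a maximum of 200 mg/kg/day. Compound given as the lactate salt in 10% DMSO in 5% dextrose/water (final DMSO 10%). MTD taken as the highest dose that caused no deaths.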

[14] = system: Mus musculus; assay: Ratio of the change in tumor volume of treated animals to the change in tumor volume of control animals at a dose of 50 mg/kg; type: functional; summary of the method: as §3
[15] = system: Mus musculus; assay: Ratio of number of deaths of mice to the number of mice tested was determined at a dose of 50 mg/kg; dead/total = 0 / 8; type: functional; summary of the method: as §1
[16] = system: Mus musculus; assay: Compound was tested for maximum tolerated dose (MTD) that resulted in no deaths when administered intravenously for five days; type: functional; summary of the method: as §4
[17] = system: Mus musculus; assay: Compound was tested for efficacy in athymic mice bearing HCT116 subcutaneous tumor xenografts at a dose of 45 mg/kg and change in the body weight of the mouse was evaluated; type: functional
[18] = system: Mus musculus; assay: Ratio of the change in tumor volume of treated animals to the change in tumor volume of control animals at a dose of 45 mg/kg; type: functional; summary of the method: as §3
[19] = system: Mus musculus; assay: Compound was tested for efficacy in athymic mice bearing HCT116 subcutaneous tumor xenografts at a dose of 50 mg/kg and change in the body weight of the mouse was evaluated; type: functional; summary of the method: as §2

SMILES	IC50 [1] [nM]	IC50 [6] [nM]	IC50 [8] [nM]	also measured
O=C(/C=C/c1ccc(CNCCc2c[nH]c3ccc(F)cc23)cc1)NO	14	310	30	Ratio [2]: 0; Body weight change [3]: -6.4%; T/C ([4]; 100 mg/kg): 16% and 8%; Body weight change [5]: -6.6%; T/C [7]: 40%; Body weight change [9]: -1.7%; Body weight change ([10]; 100 mg/kg): 6.7% and 7.5%; Ratio [11]: 0; T/C [12]: 19%; MTD [13]: 100 mg/kg; T/C [14]: 13%; Ratio [15]: 0
O=C(/C=C/c1ccc(CNCCCc2c[nH]c3ccccc23)cc1)NO	53	1000	100	
COc1ccc2[nH]cc(CCNCc3ccc(/C=C/C(=O)NO)cc3)c2c1	14	580	30	Ratio [2]: 0; Body weight change [3]: -4.6%; T/C ([4]; 100 mg/kg): 9% and 22%; Body weight change [5]: -5.5%; T/C [7]: 64%; Body weight change [9]: -8.1%; Body weight change ([10]; 100 mg/kg): 7.4% and 12%; Ratio [11]: 0; T/C [12]: 38%; MTD [13]: 100 mg/kg; T/C [14]: 24%; Ratio [15]: 0
Nc1ccccc1NC(=O)c1ccc(CNC(=O)OCc2ccccc2)cc1	> 10000	6820	670	
CC(NCCc1c[nH]c2ccccc12)c1ccc(/C=C/C(=O)NO)cc1 (centres undefined)	23	480	15	
O=C(/C=C/c1ccc(CNCCc2ccc3c(c2)OCO3)cc1)NO	30	500	50	
O=C(/C=C/c1ccc(CN[C@H](CO)Cc2c[nH]c3ccccc23)cc1)NO	27	810	50	
CC(Cc1c[nH]c2ccccc12)NCc1ccc(/C=C/C(=O)NO)cc1 (centres undefined)	24	410	20	
O=C(/C=C/c1ccc(CNCc2c[nH]c3ccccc23)cc1)NO	59	2200	160	
CC(C)N(CCc1c[nH]c2ccccc12)Cc1ccc(/C=C/C(=O)NO)cc1		30		Body weight change [5]: -4.1%; T/C [12]: 29%; MTD [13]: 25 mg/kg
O=C(/C=C/c1ccc(CNCCOc2ccccc2)cc1)NO	69	1530	160	
O=C(/C=C/c1ccc(CN(CCO)CCc2cnc3ccccc3c2)cc1)NO	24	530	40	Body weight change [9]: 3.1%; MTD [13]: 50 mg/kg; T/C [14]: 78%
O=C(/C=C/c1ccc(CNCCCc2ccccc2)cc1)NO	150	800	50	MTD [16]: 45 mg/kg; Body weight change [17]: -3.1%; T/C [18]: 86%
O=C(/C=C/c1ccc(CN[C@@H](CO)Cc2c[nH]c3ccccc23)cc1)NO	40	750	40	
O=C(/C=C/c1ccc(CNCCc2c[nH]c3ccccc23)cc1)NO		400		Body weight change [3]: -10.2%; T/C [4]: 17%; Body weight change [5]: -7%; T/C [7]: 56%; Body weight change [9]: -7.3%; Body weight change [10]: -9.4%; T/C [12]: 40%; MTD [13]: 100 mg/kg; T/C [14]: 13%
O=C(/C=C/c1ccc(CNCc2cc3ccccc3[nH]2)cc1)NO	51	940	50	

SMILES	IC50 [1] [nM]	IC50 [6] [nM]	IC50 [8] [nM]	also measured
O=C(/C=C/c1ccc(CN(CCCc2ccccc2)Cc2cccnc2)cc1)NO	164	1700	420	
O=C(/C=C/c1ccc(NCCCc2c[nH]c3ccccc23)cc1)NO	262	820	480	
Cc1nc2ccccc2n1CCNCc1ccc(/C=C/C(=O)NO)cc1	38	2750	200	
O=C(/C=C/c1ccc(CN(CCc2c[nH]c3ccccc23)Cc2ccccc2)cc1)NO	85	2060	120	
O=C(/C=C/c1ccc(CN(CCc2c[nH]c3ccccc23)C2CCCCC2)cc1)NO	20	40	17	
O=C(/C=C/c1ccc(CNCCCCc2c[nH]c3ccccc23)cc1)NO	37	480	30	
O=C(/C=C/c1ccc(CN(CCCc2ccccc2)Cc2ccccn2)cc1)NO	278	2740	740	
O=C(/C=C/c1ccc(CNCCCn2c3ccccc3c3ccccc32)cc1)NO	79	1100	160	
O=C(/C=C/c1ccc(CNCCc2cc3ccccc3[nH]2)cc1)NO	46	540	40	
COc1ccccc1NCCNCc1ccc(/C=C/C(=O)NO)cc1	111	2160	170	
O=C(/C=C/c1ccc(CN(CCOC(=O)NCc2ccoc2)CCc2c[nH]c3ccccc23)cc1)NO	370	180	15	
O=C(/C=C/c1ccc(CNCCc2coc3ccccc23)cc1)NO	16	180	30	Body weight change [9]: 0.5%; MTD [13]: 50 mg/kg; T/C [14]: 49%
O=C(/C=C/c1ccc(CN2CCc3c([nH]c4ccccc34)C2)cc1)NO	118	2900	430	
O=C(/C=C/c1ccc(CN(CCc2c[nH]c3ccccc23)C(CO)CO)cc1)NO	52	2500	160	
O=C(/C=C/c1ccc(CN2CCC(c3c[nH]c4ccccc34)CC2)cc1)NO	53	900	110	
O=C(/C=C/c1ccc(CNCCc2c[nH]c3ccc(OCc4ccccc4)cc23)cc1)NO		65	40	Body weight change [19]: -3%; MTD [16]: 50 mg/kg; T/C [14]: 45%
